In ChEMBL document CHEMBL3877306, “Triazole Ureas Act as Diacylglycerol Lipase Inhibitors and Prevent Fasting-Induced Refeeding” (J Med Chem, 2017):
Activity calls are given as the source filed them. The calls are words filed in the database; no cut-off is given here.

How the values were obtained:
[1] = target: T1, Monoacylglycerol lipase ABHD6 (Homo sapiens, UniProt Q9BV23); assay: Inhibition of human ABHD6 using 2-AG as natural substrate by fluorescence based assay
T1 sequence (Q9BV23 whole entry): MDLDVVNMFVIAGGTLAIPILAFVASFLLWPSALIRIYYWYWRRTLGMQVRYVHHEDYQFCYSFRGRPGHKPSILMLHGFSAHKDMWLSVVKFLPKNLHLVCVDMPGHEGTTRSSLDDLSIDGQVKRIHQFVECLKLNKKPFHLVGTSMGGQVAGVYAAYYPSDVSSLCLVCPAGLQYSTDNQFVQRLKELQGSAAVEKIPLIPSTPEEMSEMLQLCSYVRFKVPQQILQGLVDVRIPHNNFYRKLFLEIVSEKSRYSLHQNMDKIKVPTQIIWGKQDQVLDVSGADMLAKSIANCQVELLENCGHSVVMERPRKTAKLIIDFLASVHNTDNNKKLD
How it was run: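 Coupled fluorescence assay: 2-AG hydrolysis detected via glycerol kinase, glycerol-3-phosphate oxidase and HRP (0.2 U/mL each), 0.125 mM ATP and 10 µM Amplifu Red. Conditions: 25 µM 2-AG, 0.5% acetonitrile, 5% DMSO, ABHD6 membrane protein 40 µg/mL final. n = 4.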

[2] = target: T2, Diacylglycerol lipase-alpha (Mus musculus) (UniProt Q6WQJ1); assay: (§1) Inhibition of MB064 probe binding to DAGLalpha in mouse brain membrane proteome preincubated for 30 mins followed by MB064 probe addition measured after 20 mins by gel-based competitive activity based protein profiling assay; type: cell membranes
T2 sequence (whole entry): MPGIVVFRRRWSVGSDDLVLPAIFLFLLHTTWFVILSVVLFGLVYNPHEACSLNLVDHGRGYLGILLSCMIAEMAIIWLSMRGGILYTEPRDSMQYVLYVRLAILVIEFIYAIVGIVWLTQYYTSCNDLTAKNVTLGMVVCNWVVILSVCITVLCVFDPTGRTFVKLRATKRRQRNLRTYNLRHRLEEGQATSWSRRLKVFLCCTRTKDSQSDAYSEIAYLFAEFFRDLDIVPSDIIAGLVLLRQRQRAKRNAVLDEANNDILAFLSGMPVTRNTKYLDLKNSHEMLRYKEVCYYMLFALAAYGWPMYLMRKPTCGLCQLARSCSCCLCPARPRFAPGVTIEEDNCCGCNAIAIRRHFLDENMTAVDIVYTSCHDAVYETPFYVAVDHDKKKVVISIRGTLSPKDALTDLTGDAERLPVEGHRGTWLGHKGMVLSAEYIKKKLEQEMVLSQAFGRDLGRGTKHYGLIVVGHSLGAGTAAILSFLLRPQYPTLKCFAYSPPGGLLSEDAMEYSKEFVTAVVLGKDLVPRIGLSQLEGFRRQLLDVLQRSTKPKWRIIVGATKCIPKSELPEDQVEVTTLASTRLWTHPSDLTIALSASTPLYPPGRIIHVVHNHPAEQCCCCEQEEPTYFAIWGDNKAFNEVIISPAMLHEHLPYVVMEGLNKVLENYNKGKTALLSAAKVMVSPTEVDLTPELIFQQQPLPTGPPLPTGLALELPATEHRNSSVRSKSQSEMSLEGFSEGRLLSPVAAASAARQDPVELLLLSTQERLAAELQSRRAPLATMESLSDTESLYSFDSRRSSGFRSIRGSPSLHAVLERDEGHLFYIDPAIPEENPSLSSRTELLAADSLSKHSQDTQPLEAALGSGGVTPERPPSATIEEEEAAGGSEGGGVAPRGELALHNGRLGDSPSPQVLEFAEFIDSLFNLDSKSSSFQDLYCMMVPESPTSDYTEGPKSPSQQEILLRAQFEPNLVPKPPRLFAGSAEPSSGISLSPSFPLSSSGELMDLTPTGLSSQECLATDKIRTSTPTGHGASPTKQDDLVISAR
How it was run: (§2)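 Mouse brain membrane proteome (2 mg/mL) preincubated with inhibitor or DMSO vehicle for 30 min at r.t., then labelled with MB064 at 250 nM final for 20 min at r.t. and quenched in Laemmli buffer. Fluorescent bands were quantified against vehicle set to 100%, and IC50 was taken from a variable-slope log(inhibitor) vs normalized response fit. n = 3.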

[3] = target: T3, Diacylglycerol lipase-alpha (Mus musculus, UniProt Q6WQJ1); assay: as §1; type: cell membranes; how it was run: as §2
T3 sequence (Q6WQJ1 whole entry): T2 sequence (whole entry)

[4] = target: T4, Monoacylglycerol lipase ABHD6 (Mus musculus, UniProt Q8R2Y0); assay: Inhibition of MB064 probe binding to ABHD6 in mouse brain membrane proteome preincubated for 30 mins followed by MB064 probe addition measured after 20 mins by gel-based competitive activity based protein profiling assay; type: cell membranes; how it was run: as §2
T4 sequence (Q8R2Y0 whole entry): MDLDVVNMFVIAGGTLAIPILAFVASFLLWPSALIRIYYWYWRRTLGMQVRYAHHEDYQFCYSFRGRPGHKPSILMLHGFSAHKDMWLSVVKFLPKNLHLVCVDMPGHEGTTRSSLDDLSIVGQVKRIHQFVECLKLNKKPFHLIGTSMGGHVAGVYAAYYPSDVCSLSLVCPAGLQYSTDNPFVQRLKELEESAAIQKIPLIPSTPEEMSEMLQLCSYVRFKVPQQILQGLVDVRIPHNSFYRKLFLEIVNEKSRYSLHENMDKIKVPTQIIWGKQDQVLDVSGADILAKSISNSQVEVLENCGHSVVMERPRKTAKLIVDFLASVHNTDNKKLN

[5] = organism: Mus musculus; assay: Selectivity ratio of IC50 for ABHD6 in mouse brain membrane proteome to IC50 for DAGLalpha in mouse brain membrane proteome; type: cell membranes
How it was run: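 Ratio of DAGLα and ABHD6 […] values, both from competitive gel ABPP in mouse brain membrane proteome. Inhibitor was preincubated 30 min at r.t., then MB064 (250 nM final) was added for 20 min. Band intensities were normalized to vehicle and fitted with a variable-slope curve. n = 3.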

[6] = test system: Mus musculus; assay: Inhibition of fasting-induced refeeding in 18 hrs fasted C57Bl/6J mouse at 50 mg/kg, ip administered as single dose 30 mins prior to refeeding measured up to 4 hrs; type: functional, organism-based
[7] = test system: Mus musculus; assay: Reduction in carbohydrate oxidation in 18 hrs fasted C57Bl/6J mouse model of fasting-induced refeeding at 50 mg/kg, ip administered as single dose 30 mins prior to refeeding measured after 20 mins; type: functional, organism-based
[8] = test system: Mus musculus; assay: Increase in fat oxidation in 18 hrs fasted C57Bl/6J mouse model of fasting-induced refeeding at 50 mg/kg, ip administered as single dose 30 mins prior to refeeding measured after 20 mins; type: functional, organism-based
[9] = test system: Mus musculus; assay: Toxicity in 18 hrs fasted C57Bl/6J mouse model of fasting-induced refeeding assessed as effect on locomotor activity at 50 mg/kg, ip administered as single dose 30 mins prior to refeeding measured after 24 hrs; type: organism-based; settings: in vivo
[10] = test system: Mus musculus; assay: Ex vivo inhibition of FP-TAMRA probe binding to carboxylesterase in mouse liver at 3 to 50 mg/kg, ip after 4 hrs by gel-based competitive activity based protein profiling assay; type: functional, organism-based

For `C#CCO[C@@H]1CC[C@H](Cc2ccccc2)N(C(=O)n2ncc(C(O)(c3ccc(F)cc3)c3ccc(F)cc3)n2)C1`, the IC50 [1] was 2.51 nM, the inhibition [2] was “Dose-dependent effect” and the IC50 [3] was 0.631 nM. The IC50 [4] was 79.4 nM, the Ratio IC50 [5] was 126 and the inhibition [6] was “Active”. The Activity [7] was “Active”, the Activity [8] was “Active” and the Activity [9] was “Non-Toxic”. The inhibition [10] was “Active”.
